In ChEMBL document CHEMBL1151785, “Oleanolic acid and its derivatives: new inhibitor of protein tyrosine phosphatase 1B with cellular activities” (Bioorg Med Chem, 2008):
Active and inactive are the calls of the source. The calls are words filed in the database; no cut-off is given here.

Key:
[1] = Selectivity for PTP1B to human recombinant SHP1
[2] = target: Tyrosine-protein phosphatase non-receptor type 6 (Homo sapiens, UniProt P29350); test: Inhibition of human recombinant SHP1
[3] = target: T1, Tyrosine-protein phosphatase non-receptor type 1 (Homo sapiens, UniProt P18031); test: Inhibition of PTP1B by pNPP assay
T1 sequence (P18031 whole entry): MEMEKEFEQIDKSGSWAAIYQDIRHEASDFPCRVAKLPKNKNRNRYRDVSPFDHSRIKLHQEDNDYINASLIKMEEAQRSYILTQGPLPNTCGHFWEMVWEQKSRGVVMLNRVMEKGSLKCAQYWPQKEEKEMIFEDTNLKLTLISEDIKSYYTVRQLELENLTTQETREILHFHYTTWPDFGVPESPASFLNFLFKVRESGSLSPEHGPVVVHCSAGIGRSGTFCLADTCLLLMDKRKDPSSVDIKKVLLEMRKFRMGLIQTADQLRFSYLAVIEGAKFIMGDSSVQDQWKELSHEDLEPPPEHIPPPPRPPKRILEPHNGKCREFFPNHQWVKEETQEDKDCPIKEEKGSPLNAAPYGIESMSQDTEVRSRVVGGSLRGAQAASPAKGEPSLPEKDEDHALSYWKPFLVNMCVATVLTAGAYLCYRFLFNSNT

[4] = target: T2, Tyrosine-protein phosphatase non-receptor type 2 (Homo sapiens, UniProt P17706); test: Inhibition of TCPTP by pNPP assay
T2 sequence (P17706 whole entry): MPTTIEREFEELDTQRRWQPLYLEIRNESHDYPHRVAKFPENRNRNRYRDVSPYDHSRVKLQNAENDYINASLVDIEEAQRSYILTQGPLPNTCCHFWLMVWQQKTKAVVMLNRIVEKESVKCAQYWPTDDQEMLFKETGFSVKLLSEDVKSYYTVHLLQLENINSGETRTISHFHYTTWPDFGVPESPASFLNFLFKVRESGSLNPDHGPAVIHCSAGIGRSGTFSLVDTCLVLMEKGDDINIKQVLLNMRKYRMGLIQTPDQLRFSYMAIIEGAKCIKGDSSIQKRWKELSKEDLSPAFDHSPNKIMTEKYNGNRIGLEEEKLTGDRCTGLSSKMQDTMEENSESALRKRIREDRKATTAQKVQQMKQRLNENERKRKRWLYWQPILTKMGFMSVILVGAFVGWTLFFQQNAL

[5] = target: Receptor-type tyrosine-protein phosphatase alpha (Homo sapiens, UniProt P18433); test: Inhibition of human recombinant PTPalpha
[6] = target: Receptor-type tyrosine-protein phosphatase epsilon (Homo sapiens, UniProt P23469); test: Inhibition of human recombinant PTPepsilon
[7] = target: Receptor-type tyrosine-protein phosphatase F (Homo sapiens, UniProt P10586); test: Inhibition of human recombinant LAR
[8] = tested on: L6; test: Increase in glucose uptake in rat L6 cells after 3 hrs in absence of insulin; type: functional, cell-based
How it was run: (§1)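 Rat L6 myoblasts grown in α-DMEM with 10% FBS at 37 °C under 5% CO2, then differentiated in α-DMEM with 2% FBS. Used as myotubes on day 5 after 2 h serum-free starvation (0.2% BSA). Compound at 250 nM–2 µM for 3 h without insulin. 2-Deoxy[1,2-3H]glucose uptake measured over 10 min in HEPES saline, pH 7.4, 0.1 mM glucose. Lysate counts normalised to protein, given as % of basal/0.2% DMSO cells.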

[9] = target: Insulin receptor (Homo sapiens) (UniProt P06213); test: Increase in human IRbeta phosphorylation expressed in CHO cells; type: cell-based
How it was run: (§2)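 CHO cells stably carrying human insulin receptor were grown near-confluent, then starved 2 h in serum-free Ham's F-12. Compound was given for 3 h, followed by 10 nM insulin for 10 min. Lysates were run on 8% SDS-PAGE and western blotted for phospho-IR (Tyr1162/1163), phospho-Akt (Ser473) and β-actin, with ECL detection.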

[10] = tested on: L6; test: Increase in glucose uptake in rat L6 cells at 1 uM after 3 hrs in presence of insulin relative to basal; type: functional; conditions: in the assay text read “after 2.5 hrs” for “after 3 hrs”
How it was run: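 Differentiated rat L6 myotubes (day 5) were serum-starved 2 h, exposed to 1.0 µM compound for 2.5 h, then stimulated 30 min with 1, 10 or 100 nM insulin. 2-Deoxy[1,2-3H]glucose uptake was read over 10 min (0.1 mM glucose, HEPES saline pH 7.4). Radioactivity from 0.1% Triton lysates was normalised to protein and expressed relative to basal/DMSO-treated cells.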

[11] = tested on: L6; test: Increase in glucose uptake in rat L6 cells at 1 uM after 3 hrs in absence of insulin relative to basal; type: functional; how it was run: as §1
[12] = target: RAC-alpha serine/threonine-protein kinase (Homo sapiens) (UniProt P31749); test: Increase in human Akt phosphorylation expressed in CHO cells; type: cell-based; how it was run: as §2
Sequence of RAC-alpha serine/threonine-protein kinase (Homo sapiens) (P31749 whole entry): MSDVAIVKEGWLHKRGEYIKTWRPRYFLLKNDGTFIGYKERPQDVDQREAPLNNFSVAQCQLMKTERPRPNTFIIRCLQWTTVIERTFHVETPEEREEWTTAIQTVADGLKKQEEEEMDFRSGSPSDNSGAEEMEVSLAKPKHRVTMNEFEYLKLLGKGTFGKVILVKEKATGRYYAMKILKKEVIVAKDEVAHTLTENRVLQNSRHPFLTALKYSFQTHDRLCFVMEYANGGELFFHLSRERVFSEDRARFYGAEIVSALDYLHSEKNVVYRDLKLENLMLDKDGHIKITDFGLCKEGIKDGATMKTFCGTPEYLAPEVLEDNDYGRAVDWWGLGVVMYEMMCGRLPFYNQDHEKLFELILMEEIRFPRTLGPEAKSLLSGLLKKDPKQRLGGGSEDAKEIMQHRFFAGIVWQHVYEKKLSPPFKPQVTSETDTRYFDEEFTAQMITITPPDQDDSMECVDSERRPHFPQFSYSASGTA

Sequence of Receptor-type tyrosine-protein phosphatase alpha (P18433 whole entry): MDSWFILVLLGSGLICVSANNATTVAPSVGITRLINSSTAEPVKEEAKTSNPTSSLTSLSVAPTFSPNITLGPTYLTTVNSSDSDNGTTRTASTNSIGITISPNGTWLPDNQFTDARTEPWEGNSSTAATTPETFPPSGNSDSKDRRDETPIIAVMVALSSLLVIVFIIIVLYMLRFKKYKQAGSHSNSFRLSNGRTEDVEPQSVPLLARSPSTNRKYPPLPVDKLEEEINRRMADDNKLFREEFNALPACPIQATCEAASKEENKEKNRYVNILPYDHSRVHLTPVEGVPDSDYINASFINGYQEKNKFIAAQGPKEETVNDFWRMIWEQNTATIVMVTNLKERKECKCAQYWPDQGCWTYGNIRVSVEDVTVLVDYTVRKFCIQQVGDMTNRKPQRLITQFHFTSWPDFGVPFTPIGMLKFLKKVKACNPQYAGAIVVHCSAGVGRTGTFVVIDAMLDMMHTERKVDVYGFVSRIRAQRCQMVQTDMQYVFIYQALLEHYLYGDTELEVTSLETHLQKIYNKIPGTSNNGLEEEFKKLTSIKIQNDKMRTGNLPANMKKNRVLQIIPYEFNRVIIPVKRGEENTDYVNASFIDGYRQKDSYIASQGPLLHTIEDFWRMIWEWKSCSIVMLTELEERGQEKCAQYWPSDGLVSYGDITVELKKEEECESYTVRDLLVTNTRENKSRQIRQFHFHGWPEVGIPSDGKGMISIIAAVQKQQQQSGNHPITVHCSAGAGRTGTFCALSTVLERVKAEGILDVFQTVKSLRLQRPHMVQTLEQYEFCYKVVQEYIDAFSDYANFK
Sequence of Receptor-type tyrosine-protein phosphatase epsilon (P23469 whole entry): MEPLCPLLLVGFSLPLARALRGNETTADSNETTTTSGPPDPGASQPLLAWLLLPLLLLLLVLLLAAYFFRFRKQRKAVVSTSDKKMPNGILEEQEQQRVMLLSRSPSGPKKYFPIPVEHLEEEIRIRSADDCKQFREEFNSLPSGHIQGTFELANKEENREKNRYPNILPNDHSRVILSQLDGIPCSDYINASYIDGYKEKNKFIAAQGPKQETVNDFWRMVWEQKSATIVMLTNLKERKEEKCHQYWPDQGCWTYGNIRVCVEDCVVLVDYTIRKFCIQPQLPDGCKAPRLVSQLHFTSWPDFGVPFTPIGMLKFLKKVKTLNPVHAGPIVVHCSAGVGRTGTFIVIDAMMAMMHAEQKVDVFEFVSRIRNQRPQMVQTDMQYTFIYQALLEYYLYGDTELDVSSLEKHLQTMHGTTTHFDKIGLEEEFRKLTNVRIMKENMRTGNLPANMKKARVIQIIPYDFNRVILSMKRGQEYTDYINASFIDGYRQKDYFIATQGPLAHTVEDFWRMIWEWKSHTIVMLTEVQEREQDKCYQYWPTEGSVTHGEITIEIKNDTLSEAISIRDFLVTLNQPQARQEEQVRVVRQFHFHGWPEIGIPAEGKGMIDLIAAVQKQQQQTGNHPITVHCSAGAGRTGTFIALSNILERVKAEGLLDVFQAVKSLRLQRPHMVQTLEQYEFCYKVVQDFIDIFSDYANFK
Sequence of Receptor-type tyrosine-protein phosphatase F (P10586 whole entry): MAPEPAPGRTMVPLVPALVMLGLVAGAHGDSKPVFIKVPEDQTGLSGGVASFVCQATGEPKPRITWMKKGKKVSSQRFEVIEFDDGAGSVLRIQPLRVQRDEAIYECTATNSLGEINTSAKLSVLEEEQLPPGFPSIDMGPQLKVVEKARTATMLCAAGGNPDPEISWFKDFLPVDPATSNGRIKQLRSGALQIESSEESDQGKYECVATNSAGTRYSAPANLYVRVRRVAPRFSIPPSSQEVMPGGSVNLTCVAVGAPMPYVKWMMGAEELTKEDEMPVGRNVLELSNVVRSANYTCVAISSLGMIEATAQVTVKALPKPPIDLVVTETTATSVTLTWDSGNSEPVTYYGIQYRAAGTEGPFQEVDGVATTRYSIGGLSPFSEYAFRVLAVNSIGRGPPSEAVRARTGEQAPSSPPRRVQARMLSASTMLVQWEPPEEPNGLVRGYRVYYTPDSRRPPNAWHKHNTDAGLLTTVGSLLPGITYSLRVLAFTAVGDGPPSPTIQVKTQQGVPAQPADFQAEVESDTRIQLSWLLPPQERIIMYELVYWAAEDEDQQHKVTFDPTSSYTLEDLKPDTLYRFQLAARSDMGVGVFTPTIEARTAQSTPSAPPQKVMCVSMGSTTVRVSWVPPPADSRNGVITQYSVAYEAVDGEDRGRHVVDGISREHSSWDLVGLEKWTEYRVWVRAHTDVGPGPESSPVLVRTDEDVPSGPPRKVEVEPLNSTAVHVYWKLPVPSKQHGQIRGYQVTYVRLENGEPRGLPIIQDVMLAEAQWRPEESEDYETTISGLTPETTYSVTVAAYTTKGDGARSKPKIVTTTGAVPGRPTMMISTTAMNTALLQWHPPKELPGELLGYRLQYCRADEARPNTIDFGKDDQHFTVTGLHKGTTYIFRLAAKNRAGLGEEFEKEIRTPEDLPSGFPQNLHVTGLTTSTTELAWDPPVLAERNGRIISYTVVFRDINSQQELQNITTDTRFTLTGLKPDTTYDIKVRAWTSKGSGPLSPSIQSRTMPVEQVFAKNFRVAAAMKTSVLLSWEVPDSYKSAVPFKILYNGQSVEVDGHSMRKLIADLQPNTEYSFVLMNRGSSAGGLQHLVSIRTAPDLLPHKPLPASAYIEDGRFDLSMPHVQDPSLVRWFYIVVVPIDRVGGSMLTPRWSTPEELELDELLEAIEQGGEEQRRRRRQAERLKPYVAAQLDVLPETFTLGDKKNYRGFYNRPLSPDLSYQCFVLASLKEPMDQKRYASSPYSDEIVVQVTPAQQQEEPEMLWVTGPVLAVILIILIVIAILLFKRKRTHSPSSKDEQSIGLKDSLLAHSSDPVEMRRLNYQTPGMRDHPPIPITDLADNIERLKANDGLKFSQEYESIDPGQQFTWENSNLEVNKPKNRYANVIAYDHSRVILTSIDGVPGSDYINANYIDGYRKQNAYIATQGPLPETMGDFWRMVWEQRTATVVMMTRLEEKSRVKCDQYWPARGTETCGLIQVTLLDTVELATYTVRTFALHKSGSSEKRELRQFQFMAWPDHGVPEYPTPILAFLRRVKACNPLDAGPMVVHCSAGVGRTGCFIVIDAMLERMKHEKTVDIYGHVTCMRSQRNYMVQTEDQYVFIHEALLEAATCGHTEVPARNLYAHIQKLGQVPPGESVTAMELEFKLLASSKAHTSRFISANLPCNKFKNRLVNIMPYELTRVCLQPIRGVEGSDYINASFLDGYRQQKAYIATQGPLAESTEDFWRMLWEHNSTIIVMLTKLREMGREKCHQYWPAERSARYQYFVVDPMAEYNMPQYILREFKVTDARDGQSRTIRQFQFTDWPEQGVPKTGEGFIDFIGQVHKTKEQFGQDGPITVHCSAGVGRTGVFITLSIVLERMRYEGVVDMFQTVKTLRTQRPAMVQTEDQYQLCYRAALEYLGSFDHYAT
Sequence of Tyrosine-protein phosphatase non-receptor type 6 (P29350 whole entry): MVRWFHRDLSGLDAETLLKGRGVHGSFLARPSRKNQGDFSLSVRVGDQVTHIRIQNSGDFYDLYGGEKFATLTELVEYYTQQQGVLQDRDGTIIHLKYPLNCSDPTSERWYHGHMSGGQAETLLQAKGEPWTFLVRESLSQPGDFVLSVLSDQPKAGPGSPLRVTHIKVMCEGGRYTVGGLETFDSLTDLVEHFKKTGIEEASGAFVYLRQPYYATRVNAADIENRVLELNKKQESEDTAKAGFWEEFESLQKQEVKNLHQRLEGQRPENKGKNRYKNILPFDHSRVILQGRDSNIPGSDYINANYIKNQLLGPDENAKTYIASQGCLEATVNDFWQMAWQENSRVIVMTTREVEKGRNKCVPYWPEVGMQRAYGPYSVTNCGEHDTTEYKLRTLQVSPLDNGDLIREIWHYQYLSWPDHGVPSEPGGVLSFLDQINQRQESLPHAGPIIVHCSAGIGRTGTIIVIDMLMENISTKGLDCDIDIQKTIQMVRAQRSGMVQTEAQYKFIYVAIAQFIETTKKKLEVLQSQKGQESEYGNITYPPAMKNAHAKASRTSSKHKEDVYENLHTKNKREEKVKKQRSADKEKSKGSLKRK

| Ratio [1] | IC50 [2] | IC50 [3] | IC50 [4] | IC50 [5] | IC50 [6] | IC50 [7] | Activity [9] | Activity [12] | SMILES | Activity [8] | Activity [10] | Activity [11] |
| --- | --- | --- | --- | --- | --- | --- | --- | --- | --- | --- | --- | --- |
| 2 | 5.2 µM | 1.33 µM | 1.11 µM | > 40 µM | > 40 µM | > 40 µM | – | – | CC1(C)CC[C@]2(CCCCC(=O)O)CC[C@]3(C)C(=CC[C@@H]4[C@@]5(C)CC[C@H](O)C(C)(C)[C@@H]5CC[C@]43C)[C@@H]2C1 | – | – | – |
| – | – | – | – | > 40 µM | > 40 µM | > 40 µM | – | – | CC1(C)CC[C@]2(C(=O)O)CC[C@]3(C)C(=CC[C@@H]4[C@@]5(C)CC[C@H](O)C(C)(C)[C@@H]5CC[C@]43C)[C@@H]2C1 [OLEANOLIC_ACID] | – | – | – |
| 2 | 0.89 µM | 0.15 µM | 0.16 µM | > 40 µM | > 40 µM | > 40 µM | Dose-dependent effect | Active | CC1(C)CC[C@]2(CCCCC(=O)N[C@@H](Cc3ccccc3)C(=O)O)CC[C@]3(C)C(=CC[C@@H]4[C@@]5(C)CC[C@H](OCc6ccc(C(=O)O)cc6)C(C)(C)[C@@H]5CC[C@]43C)[C@@H]2C1 | Dose-dependent effect | 20% | 40% |
| 2 | 4.05 µM | 0.54 µM | 0.47 µM | > 40 µM | > 40 µM | > 40 µM | – | – | CC1(C)CC[C@]2(C(=O)O)CC[C@]3(C)C(=CC[C@@H]4[C@@]5(C)CC[C@H](OCc6ccc(C(=O)O)cc6)C(C)(C)[C@@H]5CC[C@]43C)[C@@H]2C1 | – | – | – |
| – | 25.8 µM | – | 3.33 µM | > 40 µM | > 40 µM | > 40 µM | – | – | C[C@H]1[C@H](C)CC[C@]2(C(=O)O)CC[C@]3(C)C(=CC[C@@H]4[C@@]5(C)CC[C@H](O)C(C)(C)[C@@H]5CC[C@]43C)[C@H]12 [URSOLIC ACID] | – | – | – |
| 2 | 4.08 µM | 0.57 µM | 0.63 µM | > 40 µM | > 40 µM | > 40 µM | – | – | CC1(C)CC[C@]2(CCCCC(=O)N[C@@H](Cc3ccccc3)C(=O)O)CC[C@]3(C)C(=CC[C@@H]4[C@@]5(C)CC[C@H](O)C(C)(C)[C@@H]5CC[C@]43C)[C@@H]2C1 | – | – | – |
| 2 | 24.6 µM | 5.49 µM | 11.3 µM | > 40 µM | > 40 µM | > 40 µM | – | – | C[C@H]1[C@H](C)CC[C@]2(C(=O)O)CC[C@]3(C)C(=CC[C@@H]4[C@@]5(C)C[C@@H](O)[C@H](O)C(C)(C)[C@@H]5CC[C@]43C)[C@H]12 [COROSOLIC ACID] | – | – | – |
| – | 12.6 µM | 3.31 µM | – | – | – | – | – | – | CC1(C)CC[C@]2(C(=O)N[C@@H](Cc3ccccc3)C(=O)O)CC[C@]3(C)C(=CC[C@@H]4[C@@]5(C)CC[C@H](O)C(C)(C)[C@@H]5CC[C@]43C)[C@@H]2C1 | – | – | – |
| 2 | 0.71 µM | 0.44 µM | 0.6 µM | > 40 µM | > 40 µM | > 40 µM | – | – | CC1(C)CC[C@]2(CCCCC(=O)NC(Cc3ccc4c(c3)OCO4)C(=O)O)CC[C@]3(C)C(=CC[C@@H]4[C@@]5(C)CC[C@H](O)C(C)(C)[C@@H]5CC[C@]43C)[C@@H]2C1 (stereo partly drawn) | – | – | – |
| 2 | 12.4 µM | 2.33 µM | 1.38 µM | > 40 µM | > 40 µM | > 40 µM | – | – | CC1(C)CC[C@]2(C(=O)O)CC[C@]3(C)C(=CC[C@@H]4[C@@]5(C)CC[C@H](OC(=O)CC(C)(C)C(=O)O)C(C)(C)[C@@H]5CC[C@]43C)[C@@H]2C1 | – | – | – |
| – | – | 0.74 µM | 0.68 µM | – | – | – | – | – | CC1(C)CC[C@]2(CCCCC(=O)N[C@H](Cc3ccccc3)C(=O)O)CC[C@]3(C)C(=CC[C@@H]4[C@@]5(C)CC[C@H](O)C(C)(C)[C@@H]5CC[C@]43C)[C@@H]2C1 | – | – | – |
| – | – | 5.97 µM | 5.36 µM | – | – | – | – | – | CC1(C)CC[C@]2(C(=O)O)CC[C@]3(C)C(=CC[C@@H]4[C@@]5(C)CC[C@H](OC(=O)CCC(=O)O)C(C)(C)[C@@H]5CC[C@]43C)[C@@H]2C1 [OLEANOLIC ACID 3-O-SUCCINATE] | – | – | – |
| – | – | 0.78 µM | 0.79 µM | – | – | – | – | – | CC1(C)CC[C@]2(CCCCCCCCC(=O)O)CC[C@]3(C)C(=CC[C@@H]4[C@@]5(C)CC[C@H](O)C(C)(C)[C@@H]5CC[C@]43C)[C@@H]2C1 | – | – | – |
| – | – | 0.6 µM | 0.55 µM | – | – | – | – | – | COc1ccc(CC(NC(=O)CCCC[C@]23CCC(C)(C)C[C@H]2C2=CC[C@@H]4[C@@]5(C)CC[C@H](O)C(C)(C)[C@@H]5CC[C@@]4(C)[C@]2(C)CC3)C(=O)O)cc1 (stereo partly drawn) | – | – | – |
| – | – | 0.63 µM | 0.85 µM | – | – | – | – | – | COc1cc(CC(NC(=O)CCCC[C@]23CCC(C)(C)C[C@H]2C2=CC[C@@H]4[C@@]5(C)CC[C@H](O)C(C)(C)[C@@H]5CC[C@@]4(C)[C@]2(C)CC3)C(=O)O)cc(OC)c1 (stereo partly drawn) | – | – | – |
| 2 | 27.4 µM | 2.1 µM | 2.77 µM | > 40 µM | > 40 µM | > 40 µM | – | – | CC1(C)CC[C@]2(CCC(=O)O)CC[C@]3(C)C(=CC[C@@H]4[C@@]5(C)CC[C@H](O)C(C)(C)[C@@H]5CC[C@]43C)[C@@H]2C1 | – | – | – |
| – | – | 0.72 µM | 0.63 µM | – | – | – | – | – | CC1(C)CC[C@]2(CCCCCCCCCCC(=O)O)CC[C@]3(C)C(=CC[C@@H]4[C@@]5(C)CC[C@H](O)C(C)(C)[C@@H]5CC[C@]43C)[C@@H]2C1 | – | – | – |
